# Measurements published in ChEMBL document CHEMBL2176969, “O2-sulfonylethyl protected isopropylamine diazen-1-ium-1,2-diolates as nitroxyl (HNO) donors: synthesis, β-elimination fragmentation, HNO release, positive inotropic properties, and blood pressure lowering studies” (J Med Chem, 2012).
# The source made the active and inactive calls. No cut-off for these calls is given here.
# Legend:
# [1] = Induction of nitrous oxide release in MeOH/TBS buffer at pH 7.4 at 25 mM after 0.5 hrs by gas chromatographic analysis in presence of glutathione; format: physicochemical; conditions: pH 7.4, 0.5 h, 25000 µM
# Method in brief: (§1)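 Compound (0.04 mmol, 25 mM) in a sealed, inert-gas-flushed flask with 0.8 mL solvent: MeOH plus 500 mM Tris (0.2 mM EDTA), 1:1, at pH 7.4 or 10.0, ± 50 mM GSH, 37 °C. Headspace N₂O measured by GC with electron-capture detection against a standard curve. Yield assumes 2 HNO → 1 N₂O; mean of n = 3; pH-10 runs ended near pH 9.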
# [2] = tested on: Mus musculus; experiment: Antihypertensive activity in C57 mouse assessed as reduction of mean blood pressure at 22.5 mg/kg, po after 6 hrs relative to control; format: functional
# Method in brief: (§2)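 Conscious C57 black mice dosed orally at 22.5 mg/kg (60.345 μmol/kg), vehicle water with 1% methylcellulose; vehicle-only controls (n = 6), treated n = 4 at 1 h, 5 at 3 h, 6 at 6 h. Noninvasive BP (systolic, diastolic; mean = average of the two) and heart rate read at 1, 3, 6 h; each value is the average of three consecutive readings per mouse.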
# [3] = Half life in phosphate buffer at pH 7.4 by spectrophotometric method; format: physicochemical
# Method in brief: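 Decay followed by loss of diazeniumdiolate absorbance near 245 nm in pH 7.4 phosphate buffer with 5% DMSO at 37 °C. Half-life obtained from linear regression of ln(A_t − A_∞) against time.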
# [4] = tested on: Mus musculus; experiment: Effect on heart rate in C57 mouse at 22.5 mg/kg, po after 1 hr relative to control; format: ADME, organism-based; set-up: dose 22.5 mg/kg, route oral; conditions: in vivo; method in brief: as §2
# [5] = Induction of nitrous oxide release in MeOH/TBS buffer at pH 10 at 25 mM after 2 hrs by gas chromatographic analysis in presence of glutathione; format: physicochemical; conditions: pH 10, 2 h, 25000 µM; method in brief: as §1
# [6] = tested on: Heart; experiment: Positive inotropic activity in C57BL/6 mouse Langendorff perfused heart assessed as left ventricular developed pressure at 100 uM measured for 20 mins; format: functional
# Method in brief: (§3)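 Hearts from C57BL/6 mice perfused with Krebs-Henseleit buffer. After 20 min stabilisation with buffer, hearts were perfused with test compound (100 μM) or isoproterenol (100 μM, positive inotropic control) for 20 min. Heart rate, diastolic and systolic rates, and left ventricular developed pressure were recorded. Baseline contractile function was measured as LVDP.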
# [7] = Induction of nitrous oxide release in MeOH/TBS buffer at pH 7.4 at 25 mM after 48 hrs by gas chromatographic analysis; format: physicochemical; conditions: pH 7.4, 48 h, 25000 µM; method in brief: as §1
# [8] = Induction of nitrous oxide release in MeOH/TBS buffer at pH 10 at 25 mM after 2 hrs by gas chromatographic analysis; format: physicochemical; conditions: pH 10, 2 h, 25000 µM; method in brief: as §1
# [9] = Induction of nitrous oxide release in MeOH/TBS buffer at pH 10 at 25 mM after 0.5 hrs by gas chromatographic analysis in presence of glutathione; format: physicochemical; conditions: pH 10, 0.5 h, 25000 µM; method in brief: as §1
# [10] = Induction of nitrous oxide release in MeOH/TBS buffer at pH 7.4 at 25 mM after 48 hrs by gas chromatographic analysis in presence of glutathione; format: physicochemical; conditions: pH 7.4, 48 h, 25000 µM; method in brief: as §1
# [11] = tested on: Mus musculus; experiment: Effect on heart rate in C57 mouse at 22.5 mg/kg, po after 6 hrs relative to control; format: ADME, organism-based; set-up: dose 22.5 mg/kg, route oral; conditions: in vivo; method in brief: as §2
# [12] = tested on: Heart; experiment: Effect on heart rate in C57BL/6 mouse Langendorff perfused heart at 100 uM measured for 20 mins; format: ADME, tissue-based
# Method in brief: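 C57BL/6 mouse hearts perfused with Krebs–Henseleit buffer, stabilized 20 min, then perfused 20 min with compound at 100 μM; isoproterenol 100 μM as positive inotropic control. Heart rate, LVDP and rates of contraction and relaxation recorded.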
# [13] = tested on: Mus musculus; experiment: Antihypertensive activity in C57 mouse assessed as reduction of diastolic blood pressure at 22.5 mg/kg, po after 1 to 6 hrs relative to control; format: functional, organism-based; set-up: dose 22.5 mg/kg; conditions: Artery, in the assay text read “after 3 to 6 hrs” for “after 1 to 6 hrs”; method in brief: as §2
# [14] = Induction of nitroxyl release in 7.5% DMSO and 92.5% phosphate buffer at pH 7.4 at 200 uM after 48 hrs by LC-MS analysis; format: physicochemical; conditions: pH 7.4, 48 h
# Method in brief: (§4)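 Donor at 200 μM with 1 mM trapping phosphine in 7.5% DMSO/92.5% phosphate buffer pH 7.4, 37 °C, with 5.05 μM 4-hydroxybenzophenone internal standard. Quenched with H₂O₂ after 2 or 48 h, dried, taken up in MeOH. HNO-derived amide quantified by LC–MS (ESI negative) from a standard curve; percent of 1 mol HNO/mol; mean of triplicates.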
# [15] = Induction of nitrite release in phosphate buffer at pH 10 at 50 uM after 1.5 hrs by Griess reaction; format: physicochemical; conditions: Tris buffer, pH 10, 1.5 h, in the assay text read “Tris buffer” for “phosphate buffer”
# Method in brief: (§5)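 Compound at 50 μM was incubated 1.5 h at 37 °C in phosphate buffer pH 7.4 or Tris buffer pH 10.0, both containing 5% DMSO. Nitrite was measured by Griess reaction and expressed as percent of the initial compound concentration; mean of n = 3.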
# [16] = Induction of nitrous oxide release in MeOH/TBS buffer at pH 7.4 at 25 mM after 0.5 hrs by gas chromatographic analysis; format: physicochemical; conditions: pH 7.4, 0.5 h, 25000 µM; method in brief: as §1
# [17] = tested on: Mus musculus; experiment: Antihypertensive activity in C57 mouse assessed as reduction of mean blood pressure at 22.5 mg/kg, po after 3 hrs relative to control; format: functional; method in brief: as §2
# [18] = Induction of nitrite release in phosphate buffer at pH 7.4 at 50 uM after 1.5 hrs by Griess reaction; format: physicochemical; conditions: pH 7.4, 1.5 h; method in brief: as §5
# [19] = Induction of nitrous oxide release in MeOH/TBS buffer at pH 7.4 at 25 mM after 2 hrs by gas chromatographic analysis in presence of glutathione; format: physicochemical; conditions: pH 7.4, 2 h, 25000 µM; method in brief: as §1
# [20] = Induction of nitrous oxide release in MeOH/TBS buffer at pH 7.4 at 25 mM after 2 hrs by gas chromatographic analysis; format: physicochemical; conditions: pH 7.4, 2 h, 25000 µM; method in brief: as §1
# [21] = tested on: Mus musculus; experiment: Antihypertensive activity in C57 mouse assessed as reduction of mean blood pressure at 22.5 mg/kg, po after 1 hr relative to control; format: functional; method in brief: as §2
# [22] = tested on: Mus musculus; experiment: Antihypertensive activity in C57 mouse assessed as reduction of systolic blood pressure at 22.5 mg/kg, po after 6 hrs relative to control; format: functional, Artery; method in brief: as §2
# [23] = tested on: Mus musculus; experiment: Antihypertensive activity in C57 mouse assessed as reduction of systolic blood pressure at 22.5 mg/kg, po after 3 hrs relative to control; format: functional, Artery; method in brief: as §2
# [24] = Induction of nitrous oxide release in MeOH/TBS buffer at pH 10 at 25 mM after 0.5 hrs by gas chromatographic analysis; format: physicochemical; conditions: pH 10, 0.5 h, 25000 µM; method in brief: as §1
# [25] = tested on: Mus musculus; experiment: Effect on heart rate in C57 mouse at 22.5 mg/kg, po after 3 hrs relative to control; format: ADME, organism-based; set-up: dose 22.5 mg/kg, route oral; conditions: in vivo; method in brief: as §2
# [26] = tested on: Heart; experiment: Positive inotropic activity in C57BL/6 mouse Langendorff perfused heart assessed as rate of relaxation at 100 uM measured for 20 mins; format: functional; method in brief: as §3
# [27] = tested on: Heart; experiment: Positive inotropic activity in C57BL/6 mouse Langendorff perfused heart assessed as rate of contraction at 100 uM measured for 20 mins; format: functional; method in brief: as §3
# [28] = Induction of nitroxyl release in 7.5% DMSO and 92.5% phosphate buffer at pH 7.4 at 200 uM after 2 hrs by LC-MS analysis; format: physicochemical; conditions: pH 7.4, 2 h; method in brief: as §4
# [29] = tested on: Mus musculus; experiment: Antihypertensive activity in C57 mouse assessed as reduction of systolic blood pressure at 22.5 mg/kg, po after 1 hr relative to control; format: functional, Artery; method in brief: as §2
SMILES,Activity [1],half-life [3],Activity [5],Activity [7],Activity [8],Activity [9],Activity [10],Activity [14],Activity [15],Activity [16],Activity [18],Activity [19],Activity [20],Activity [24],Activity [28],also measured
CC(C)N/[N+]([O-])=N/OCCS(C)(=O)=O,1.3%,15.3 h,2.2%,10.4%,62.2%,0.4%,0.1%,61.4%,26%,0.5%,1.8%,0.9%,1.6%,52.9%,51.2%,mean blood pressure [2]: 87.5 mmHg; Activity [4]: 531 bpm; Activity [6]: 187 cmH2O; Activity [11]: 442 bpm; Activity [12]: 269 bpm; Activity [13]: Active; mean blood pressure [17]: 83.6 mmHg; mean blood pressure [21]: 95.4 mmHg; systolic blood pressure [22]: 114.4 mmHg; systolic blood pressure [23]: 103.4 mmHg; Activity [25]: 488 bpm; Activity [26]: -5330 cmH2O/ms; Activity [27]: 5698 cmH2O/ms; systolic blood pressure [29]: 120.2 mmHg
CC(C)NCC(O)c1ccc(O)c(O)c1 (configuration not stated) [ISOPROTERENOL],,,,,,,,,,,,,,,,Activity [6]: 157 cmH2O; Activity [12]: 334 bpm; Activity [26]: -5882 cmH2O/ms; Activity [27]: 5330 cmH2O/ms
CC(C)N[N+]([O-])=N[O-].[Na+],6.1%,0.0383 h,9.5%,7%,5.7%,8.5%,6.8%,5.1%,36%,9.4%,62%,7.4%,8.3%,5.9%,5.4%,
COS(=O)(=O)CCO/N=[N+](\[O-])NC(C)C,0.2%,17.1 h,1.3%,1.9%,15.1%,1.2%,0.2%,,42%,1.4%,10.6%,0.4%,1.9%,16.7%,,
CC(C)N/[N+]([O-])=N/OCS(C)(=O)=O,,,,,,,,4%,4.6%,,0.4%,,,,0.31%,
CONS(=O)(=O)CCO/N=[N+](\[O-])NC(C)C,0.4%,8.9 h,29%,33.5%,62.9%,17.3%,1.8%,51.3%,10.4%,5.9%,0.8%,0.5%,12.9%,52.6%,46.2%,
CC(C)N/[N+]([O-])=N/OCCS(=O)(=O)NOCc1ccccc1,0.3%,6.6 h,30.3%,27.5%,61.3%,24.2%,0.8%,55.4%,24%,3.8%,6%,0.4%,9.7%,56.8%,47.3%,
CC(C)N(C(=O)OC(C)(C)C)/[N+]([O-])=N/OCCS(C)(=O)=O,,,,,,,,7.2%,25.4%,,28.6%,,,,5.1%,
[Na+].[Na+].[O-][N+]([O-])=NO [ANGELI'S SALT],,,,,,,,85.7%,,,,,,,85.9%,
CC(=O)OCO/N=[N+](\[O-])NC(C)C,,0.683 h,,,,,,,,,,,,,,
